Test results: paper PMC5116011 (The Journal of antibiotics, 2016)
Values after ≈ are worked out from the molar mass of the structure shown. Read-outs that look alike come from different tables or passages of the source.

Key:
[1] = system: E. coli BW25113 ΔampC derivative JW4111-2; type: cell-based, Escherichia coli; details: for MIC: Escherichia coli, BW25113, read-out: MIC ECΔampC −
S. aureus NRS 70 (MRSA) = experiment: MIC, microbroth dilution in Mueller-Hinton broth; type: cell-based; details: Staphylococcus aureus, MRSA|NRS70, read-out: MIC MRSA
How it was run: (§1)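 CLSI broth microdilution in cation-adjusted Mueller-Hinton broth. Inocula were grown from MH agar colonies in MH broth, with a final inoculum of 10^5 CFU/ml. Test compound final range was 200–0.2 µg/ml, incubated 37°C for 18–20 h. MIC was the lowest concentration preventing visible growth. Runs were at least duplicate, and the mean MIC was reported.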

P. aeruginosa PA01 = experiment: MIC, microbroth dilution in Mueller-Hinton broth; type: cell-based, Pseudomonas aeruginosa; details: for MIC PA MH+BP/CCCP / MIC PA +: P. aeruginosa PA01; for MIC PA MH+BP/CCCP: MH broth with 30 µg/ml 2,2′-bipyridyl and 50 µg/ml CCCP; for MIC PA +: with clavulanic acid (6µg/ml); for MIC: Pseudomonas aeruginosa
E. faecalis ATCC33186 = experiment: MIC, microbroth dilution in Mueller-Hinton broth; type: cell-based; details: Enterococcus faecalis, ATCC33186, read-out: MIC EF
How it was run: as §1

B. subtilis ATCC23857 = experiment: MIC, microbroth dilution in Mueller-Hinton broth; type: cell-based; details: Bacillus subtilis, ATCC23857, read-out: MIC BS
How it was run: as §1

[2] = system: E. coli BW25113 ΔtolC derivative JW5503-1; experiment: MIC, microbroth dilution in Mueller-Hinton broth; type: cell-based, Escherichia coli; details: for MIC: Escherichia coli
S. pneumoniae R6 = experiment: MIC, microbroth dilution in Mueller-Hinton broth; type: cell-based; details: Streptococcus pneumoniae, R6, read-out: MIC SP
How it was run: as §1

P. vulgaris ATCC 33420 = experiment: MIC, microbroth dilution in Mueller-Hinton broth; type: cell-based; details: Proteus vulgaris, ATCC33420, read-out: MIC PV
E. coli BW25113 = experiment: MIC, microbroth dilution in Mueller-Hinton broth; type: cell-based, Escherichia coli; details: for MIC EC MH+BP/CCCP: MH broth with 30 µg/ml 2,2′-bipyridyl and 50 µg/ml CCCP; for MIC EC +: with clavulanic acid (6µg/ml); for MIC: Escherichia coli, BW25113, read-out: MIC EC, E. coli BW25113
S. pyogenes ATCC700294 = experiment: MIC, microbroth dilution in Mueller-Hinton broth; type: cell-based; details: Streptococcus pyogenes, ATCC700294, read-out: MIC SPy
How it was run: as §1

[3] = system: S. aureus -ATCC29213 (MSSA); experiment: MIC, microbroth dilution in Mueller-Hinton broth; type: cell-based; details: Staphylococcus aureus, read-out: MIC MSSA
How it was run: as §1

P. mirabilis ATCC 25933 = experiment: MIC, microbroth dilution in Mueller-Hinton broth; type: cell-based; details: Proteus mirabilis, ATCC25933, read-out: MIC PM
B. anthracis sterne = experiment: microbe, parasite or virus in culture; type: cell-based; details: Bacillus anthracis, read-out: MIC BA
[4] = BW25113, read-out: MIC ECΔtolC MH
[5] = BW25113, read-out: MIC ECΔtolC MH+BP

| SMILES | MIC ECΔampC + [1] | MIC (S. aureus NRS 70 (MRSA)) | MIC PA MH+BP/CCCP (P. aeruginosa PA01) | MIC PA + (P. aeruginosa PA01) | MIC (P. aeruginosa PA01; PA01, read-out: MIC PA) | MIC (P. aeruginosa PA01; PA01, read-out: MIC PA MH) | MIC (P. aeruginosa PA01; PA01, read-out: MIC PA MH+BP) | MIC (P. aeruginosa PA01; PA01, read-out: MIC PA MH+CCCP) | MIC (E. faecalis ATCC33186) | MIC (B. subtilis ATCC23857) | MIC [2, 5] | MIC ECΔtolC MH+BP/CCCP [2] | MIC ECΔtolC MH+CCCP [2] | MIC (S. pneumoniae R6) | MIC (P. vulgaris ATCC 33420) | MIC EC MH+BP/CCCP (E. coli BW25113; E. coli BW25113) | MIC EC + (E. coli BW25113; E. coli BW25113) | MIC (E. coli BW25113; Mueller-Hinton broth (Table 2)) | MIC (S. pyogenes ATCC700294) | MIC [3] | other results |
| --- | --- | --- | --- | --- | --- | --- | --- | --- | --- | --- | --- | --- | --- | --- | --- | --- | --- | --- | --- | --- | --- |
| CC1(C)SC2C(NC(=O)C(NC(=O)C3=C(O)C(c4ccccc4)NC3=O)c3ccccc3)C(=O)N2C1C(=O)O (stereo not drawn) [Compound 2745] | 6.25 µg/mL | 25 µg/mL (≈ 45.4 µM) | 12.5 µg/mL (≈ 22.7 µM) | 25 µg/mL | 25 µg/mL (≈ 45.4 µM) | 25 µg/mL (≈ 45.4 µM) | 50 µg/mL (≈ 90.8 µM) | 12.5 µg/mL (≈ 22.7 µM) | 12.5 µg/mL (≈ 22.7 µM) | 3.13 µg/mL (≈ 5.68 µM) | 1.56 µg/mL (≈ 2.83 µM) | 0.78 µg/mL (≈ 1.42 µM) | 1.56 µg/mL (≈ 2.83 µM) | 0.39 µg/mL (≈ 0.708 µM) | 12.5 µg/mL (≈ 22.7 µM) | 12.5 µg/mL (≈ 22.7 µM) | 12.5 µg/mL | 100 µg/mL (≈ 182 µM) | 0.78 µg/mL (≈ 1.42 µM) | 0.78 µg/mL (≈ 1.42 µM) | MIC [1]: 6.25 µg/mL (≈ 11.4 µM); MIC (P. aeruginosa PA01; PA01, read-out: MIC PA −): 25 µg/mL (≈ 45.4 µM); MIC ([2]; BW25113, read-out: MIC ECΔtolC): 3.13 µg/mL (≈ 5.68 µM); MIC [2, 4]: 3.13 µg/mL (≈ 5.68 µM); MIC (P. mirabilis ATCC 25933): 3.13 µg/mL (≈ 5.68 µM); MIC (B. anthracis sterne): 6.25 µg/mL (≈ 11.4 µM) |
| CC1NC(=O)C(C(=O)NC(C(=O)NC2C(=O)N3C2SC(C)(C)C3C(=O)O)c2ccccc2)=C1O (stereo not drawn) [Compound 2746] | 25 µg/mL | 50 µg/mL (≈ 102 µM) | 12.5 µg/mL (≈ 25.6 µM) | 25 µg/mL | 50 µg/mL (≈ 102 µM) | 50 µg/mL (≈ 102 µM) | 50 µg/mL (≈ 102 µM) | 12.5 µg/mL (≈ 25.6 µM) | 25 µg/mL (≈ 51.2 µM) | 3.13 µg/mL (≈ 6.41 µM) | 6.25 µg/mL (≈ 12.8 µM) | 1.56 µg/mL (≈ 3.19 µM) | 3.13 µg/mL (≈ 6.41 µM) | 0.39 µg/mL (≈ 0.798 µM) | 100 µg/mL (≈ 205 µM) | 12.5 µg/mL (≈ 25.6 µM) | 50 µg/mL | 200 µg/mL (≈ 409 µM) | 0.39 µg/mL (≈ 0.798 µM) | 1.56 µg/mL (≈ 3.19 µM) | MIC [1]: 50 µg/mL (≈ 102 µM); MIC (P. aeruginosa PA01; PA01, read-out: MIC PA −): 50 µg/mL (≈ 102 µM); MIC (P. mirabilis ATCC 25933): 3.13 µg/mL (≈ 6.41 µM); MIC (B. anthracis sterne): 1.56 µg/mL (≈ 3.19 µM) |
| CC1(C)SC2C(NC(=O)C(NC(=O)C3=C(O)C4CCCN4C3=O)c3ccccc3)C(=O)N2C1C(=O)O (stereo not drawn) [Compound 2780] | 3.13 µg/mL | 50 µg/mL (≈ 97.2 µM) | 6.25 µg/mL (≈ 12.1 µM) | 12.5 µg/mL | 25 µg/mL (≈ 48.6 µM) | 25 µg/mL (≈ 48.6 µM) | 25 µg/mL (≈ 48.6 µM) | 6.25 µg/mL (≈ 12.1 µM) | 25 µg/mL (≈ 48.6 µM) | 0.78 µg/mL (≈ 1.52 µM) | 6.25 µg/mL (≈ 12.1 µM) | 3.13 µg/mL (≈ 6.08 µM) | 3.13 µg/mL (≈ 6.08 µM) | 0.39 µg/mL (≈ 0.758 µM) | 12.5 µg/mL (≈ 24.3 µM) | 25 µg/mL (≈ 48.6 µM) | 50 µg/mL | 200 µg/mL (≈ 389 µM) | 0.78 µg/mL (≈ 1.52 µM) | 0.39 µg/mL (≈ 0.758 µM) | MIC [1]: 12.5 µg/mL (≈ 24.3 µM); MIC (P. aeruginosa PA01; PA01, read-out: MIC PA −): 25 µg/mL (≈ 48.6 µM); MIC ([2]; BW25113, read-out: MIC ECΔtolC): 6.25 µg/mL (≈ 12.1 µM); MIC [2, 4]: 6.25 µg/mL (≈ 12.1 µM); MIC (P. mirabilis ATCC 25933): 1.56 µg/mL (≈ 3.03 µM); MIC (B. anthracis sterne): 1.56 µg/mL (≈ 3.03 µM) |
| CC1(C)SC2C(NC(=O)C(NC(=O)C3=C(O)C4(CC4)NC3=O)c3ccccc3)C(=O)N2C1C(=O)O (stereo not drawn) [Compound 2833] | 6.25 µg/mL | 25 µg/mL (≈ 49.9 µM) | 12.5 µg/mL (≈ 25 µM) | 6.25 µg/mL | 25 µg/mL (≈ 49.9 µM) | 25 µg/mL (≈ 49.9 µM) | 25 µg/mL (≈ 49.9 µM) | 12.5 µg/mL (≈ 25 µM) | 12.5 µg/mL (≈ 25 µM) | 0.39 µg/mL (≈ 0.779 µM) | 1.56 µg/mL (≈ 3.12 µM) | 0.78 µg/mL (≈ 1.56 µM) | 1.56 µg/mL (≈ 3.12 µM) | < 0.2 µg/mL | 100 µg/mL (≈ 200 µM) | 6.25 µg/mL (≈ 12.5 µM) | 12.5 µg/mL | 100 µg/mL (≈ 200 µM) | 0.78 µg/mL (≈ 1.56 µM) | < 0.2 µg/mL | MIC [1]: 12.5 µg/mL (≈ 25 µM); MIC ([2]; BW25113, read-out: MIC ECΔtolC): 3.13 µg/mL (≈ 6.25 µM); MIC [2, 4]: 3.13 µg/mL (≈ 6.25 µM); MIC (P. mirabilis ATCC 25933): 6.25 µg/mL (≈ 12.5 µM); MIC (B. anthracis sterne): 1.56 µg/mL (≈ 3.12 µM) |
| CC1(C)SC2C(NC(=O)C(NC(=O)C3=C(O)C(Cc4ccc([N+](=O)[O-])cc4)NC3=O)c3ccccc3)C(=O)N2C1C(=O)O (stereo not drawn) [Compound 2835] | 12.5 µg/mL | 25 µg/mL (≈ 41 µM) | 12.5 µg/mL (≈ 20.5 µM) | 6.25 µg/mL | 25 µg/mL (≈ 41 µM) | 25 µg/mL (≈ 41 µM) | 25 µg/mL (≈ 41 µM) | 12.5 µg/mL (≈ 20.5 µM) | 25 µg/mL (≈ 41 µM) | < 0.2 µg/mL | 1.56 µg/mL (≈ 2.56 µM) | 0.78 µg/mL (≈ 1.28 µM) | 1.56 µg/mL (≈ 2.56 µM) | < 0.2 µg/mL | 25 µg/mL (≈ 41 µM) | 12.5 µg/mL (≈ 20.5 µM) | 6.25 µg/mL | 100 µg/mL (≈ 164 µM) | 0.78 µg/mL (≈ 1.28 µM) | < 0.2 µg/mL | MIC ([2]; BW25113, read-out: MIC ECΔtolC): 3.13 µg/mL (≈ 5.13 µM); MIC [2, 4]: 3.13 µg/mL (≈ 5.13 µM); MIC (P. mirabilis ATCC 25933): 25 µg/mL (≈ 41 µM); MIC (B. anthracis sterne): 3.13 µg/mL (≈ 5.13 µM) |
| CC1(C)SC2C(NC(=O)C(NC(=O)C3=C(O)C(Cc4ccc(O)cc4)NC3=O)c3ccccc3)C(=O)N2C1C(=O)O (stereo not drawn) [Compound 2918] | 6.25 µg/mL | 50 µg/mL (≈ 86.1 µM) | 6.25 µg/mL (≈ 10.8 µM) | 6.25 µg/mL | 50 µg/mL (≈ 86.1 µM) | 50 µg/mL (≈ 86.1 µM) | 25 µg/mL (≈ 43.1 µM) | 6.25 µg/mL (≈ 10.8 µM) | 25 µg/mL (≈ 43.1 µM) | 3.13 µg/mL (≈ 5.39 µM) | 1.56 µg/mL (≈ 2.69 µM) | 0.78 µg/mL (≈ 1.34 µM) | 0.78 µg/mL (≈ 1.34 µM) | 0.39 µg/mL (≈ 0.672 µM) | 6.25 µg/mL (≈ 10.8 µM) | 6.25 µg/mL (≈ 10.8 µM) | 12.5 µg/mL | 6.25 to 12.5 µg/mL (≈ 10.8 to 21.5 µM) | 1.56 µg/mL (≈ 2.69 µM) | 0.78 µg/mL (≈ 1.34 µM) | MIC ([2]; BW25113, read-out: MIC ECΔtolC): 6.25 µg/mL (≈ 10.8 µM); MIC [2, 4]: 1.56 µg/mL (≈ 2.69 µM); MIC EC (E. coli BW25113; E. coli BW25113, Mueller-Hinton broth (Table 2)): 6.25 µg/mL (≈ 10.8 µM); MIC (P. mirabilis ATCC 25933): 6.25 µg/mL (≈ 10.8 µM); MIC (B. anthracis sterne): 6.25 µg/mL (≈ 10.8 µM) |
